# Laboratory results published in ChEMBL document CHEMBL1134346, “Labeling and evaluation of N-[11C]methylated quinoline-2-carboxamides as potential radioligands for visualization of peripheral benzodiazepine receptors” (J Med Chem, 2001).
# What was measured:
# Rattus norvegicus [1] = species on record: Rattus norvegicus; test: Tissue (intestine) distribution in Albino male CD rats after 5 minutes expressed as percent of injected dose per gram of organ.; assay type: ADME, organism-based; conditions: in vivo
# Procedure, shortened: (§1)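 Radioligand given in saline into tail vein of male albino CD rats (225-250 g); 100-200 µCi per animal, 1-2 Ci/µmol at injection depending on radioligand. Three rats per time point were decapitated under light ether anaesthesia. Blood, plasma, brain regions and washed organs were weighed and gamma-counted. Uptake is %I.D./g tissue, mean ± SD.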
# Rattus norvegicus [2] = species on record: Rattus norvegicus; test: Tissue (plasma) distribution in Albino male CD rats after 30 minutes expressed as percent of injected dose per gram of organ.; assay type: ADME, organism-based; conditions: in vivo, 0.5 h
# Procedure, shortened: (§2)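 Male albino CD rats (225-250 g) received the 11C-labelled radioligand in saline by tail-vein injection. Three rats per time point were decapitated under light ether anaesthesia at 5, 15, 30, 60 or 90 min. Blood was collected heparinized and plasma separated by centrifugation. The pituitary was dissected from the brain. Lung, liver (three-lobe pieces) and right deltoid muscle were sampled, washed in cold saline, gamma-counted and weighed. Results are %I.D./g.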
# Rattus norvegicus [3] = species on record: Rattus norvegicus; test: Tissue (liver) distribution in Albino male CD rats after 90 minutes expressed as percent of injected dose per gram of organ.; assay type: ADME, organism-based; conditions: in vivo, 1.5 h; procedure, shortened: as §2
# [4] = molecular target: Translocator protein (Rattus norvegicus) (UniProt P16257); test: Tissue (blood) concentration of radioactivity at 30 min post-injection into Albino male CD rats after pretreatment with cold PK 11195.; assay type: functional, tissue-based
# Procedure, shortened: (§3)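 Separate groups of five rats received tail-vein PK 11195 (1.4-1.6 mg; 5 mg/kg) in 30 µL DMSO:EtOH 1:1, or vehicle alone, immediately before iv radioligand (90-170 µCi in saline, 0.9-1 Ci/µmol). Rats were decapitated at 30 min and tissues gamma-counted; values are %I.D./g.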
# Rattus norvegicus [5] = species on record: Rattus norvegicus; test: Tissue (blood) distribution in Albino male CD rats after 90 minutes expressed as percent of injected dose per gram of organ.; assay type: ADME, organism-based; conditions: in vivo, 1.5 h; procedure, shortened: as §1
# Rattus norvegicus [6] = species on record: Rattus norvegicus; test: Tissue (intestine) distribution in Albino male CD rats after 30 minutes expressed as percent of injected dose per gram of organ.; assay type: ADME, organism-based; conditions: in vivo, 0.5 h; procedure, shortened: as §1
# Rattus norvegicus [7] = species on record: Rattus norvegicus; test: Tissue (lung) distribution in Albino male CD rats after 5 minutes expressed as percent of injected dose per gram of organ.; assay type: ADME, organism-based; conditions: in vivo; procedure, shortened: as §2
# Rattus norvegicus [8] = species on record: Rattus norvegicus; test: Tissue (blood) distribution in Albino male CD rats after 5 minutes expressed as percent of injected dose per gram of organ.; assay type: ADME, organism-based; conditions: in vivo; procedure, shortened: as §1
# Rattus norvegicus [9] = species on record: Rattus norvegicus; test: Tissue (heart) concentration of radioactivity at 30 min post-injection into Albino male CD rats with vehicle.; assay type: ADME, organism-based; conditions: in vivo, 0.5 h; procedure, shortened: as §3
# Rattus norvegicus [10] = species on record: Rattus norvegicus; test: Tissue (heart) distribution in Albino male CD rats after 5 minutes expressed as percent of injected dose per gram of organ.; assay type: ADME, organism-based; conditions: in vivo; procedure, shortened: as §1
# [11] = molecular target: Translocator protein (Rattus norvegicus) (UniProt P16257); test: Tissue (liver) concentration of radioactivity at 30 min post-injection into Albino male CD rats after pretreatment with cold PK 11195.; assay type: functional, tissue-based; procedure, shortened: as §3
# Rattus norvegicus [12] = species on record: Rattus norvegicus; test: Tissue (pituitary) distribution in Albino male CD rats after 60 minutes expressed as percent of injected dose per gram of organ.; assay type: ADME, organism-based, Pituitary gland; conditions: in vivo, 1 h; procedure, shortened: as §2
# Rattus norvegicus [13] = species on record: Rattus norvegicus; test: Tissue (liver) distribution in Albino male CD rats after 5 minutes expressed as percent of injected dose per gram of organ.; assay type: ADME, organism-based; conditions: in vivo; procedure, shortened: as §2
# Rattus norvegicus [14] = species on record: Rattus norvegicus; test: Tissue (lung) distribution in Albino male CD rats after 90 minutes expressed as percent of injected dose per gram of organ.; assay type: ADME, organism-based; conditions: in vivo, 1.5 h; procedure, shortened: as §2
# Rattus norvegicus [15] = species on record: Rattus norvegicus; test: Tissue (adrenal gland) concentration of radioactivity at 30 min post-injection into Albino male CD rats with vehicle.; assay type: ADME, organism-based; conditions: in vivo, 0.5 h; procedure, shortened: as §3
# Rattus norvegicus [16] = species on record: Rattus norvegicus; test: Tissue (plasma) distribution in Albino male CD rats after 5 minutes expressed as percent of injected dose per gram of organ.; assay type: ADME, organism-based; conditions: in vivo; procedure, shortened: as §2
# Rattus norvegicus [17] = species on record: Rattus norvegicus; test: Tissue (heart) distribution in Albino male CD rats after 60 minutes expressed as percent of injected dose per gram of organ.; assay type: ADME, organism-based; conditions: in vivo, 1 h; procedure, shortened: as §1
# Rattus norvegicus [18] = species on record: Rattus norvegicus; test: Tissue (lung) distribution in Albino male CD rats after 60 minutes expressed as percent of injected dose per gram of organ.; assay type: ADME, organism-based; conditions: in vivo, 1 h; procedure, shortened: as §2
# Rattus norvegicus [19] = species on record: Rattus norvegicus; test: Tissue (kidney) distribution in Albino male CD rats after 5 minutes expressed as percent of injected dose per gram of organ.; assay type: ADME, organism-based; conditions: in vivo; procedure, shortened: as §1
# Rattus norvegicus [20] = species on record: Rattus norvegicus; test: Tissue (testicle) distribution in Albino male CD rats after 30 minutes expressed as percent of injected dose per gram of organ.; assay type: ADME, organism-based; conditions: in vivo, 0.5 h; procedure, shortened: as §2
# Rattus norvegicus [21] = species on record: Rattus norvegicus; test: Tissue (kidney) distribution in Albino male CD rats after 90 minutes expressed as percent of injected dose per gram of organ.; assay type: ADME, organism-based; conditions: in vivo, 1.5 h; procedure, shortened: as §1
# Rattus norvegicus [22] = species on record: Rattus norvegicus; test: Tissue (spleen) distribution in Albino male CD rats after 90 minutes expressed as percent of injected dose per gram of organ.; assay type: ADME, organism-based; conditions: in vivo, 1.5 h
# Rattus norvegicus [23] = species on record: Rattus norvegicus; test: Tissue (cortex) distribution in Albino male CD rats after 5 minutes expressed as percent of injected dose per gram of organ.; assay type: ADME, organism-based; conditions: in vivo; procedure, shortened: as §1
# Rattus norvegicus [24] = species on record: Rattus norvegicus; test: Tissue (adrenal gland) distribution in Albino male CD rats after 30 minutes expressed as percent of injected dose per gram of organ.; assay type: ADME, organism-based; conditions: in vivo, 0.5 h; procedure, shortened: as §1
# Rattus norvegicus [25] = species on record: Rattus norvegicus; test: Tissue (muscle) distribution in Albino male CD rats after 30 minutes expressed as percent of injected dose per gram of organ.; assay type: ADME, organism-based; conditions: in vivo, 0.5 h; procedure, shortened: as §2
# Rattus norvegicus [26] = species on record: Rattus norvegicus; test: Tissue (plasma) distribution in Albino male CD rats after 15 minutes expressed as percent of injected dose per gram of organ.; assay type: ADME, organism-based; conditions: in vivo, 0.25 h; procedure, shortened: as §2
# Rattus norvegicus [27] = species on record: Rattus norvegicus; test: Tissue (spleen) concentration of radioactivity at 30 min post-injection into Albino male CD rats with vehicle.; assay type: ADME, organism-based; conditions: in vivo, 0.5 h
# Procedure, shortened: (§4)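 Blocking study in male albino CD rats, five per group. Immediately before the 11C radioligand (in saline, i.v. tail vein), rats received 30 µL tail-vein PK 11195 (5 mg/kg; 1.4-1.6 mg) in DMSO:EtOH 1:1, or vehicle. Rats were decapitated at 30 min. Tissues were dissected, washed, gamma-counted and weighed as in the biodistribution study. Results are %I.D./g.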
# Rattus norvegicus [28] = species on record: Rattus norvegicus; test: Tissue (pituitary) distribution in Albino male CD rats after 30 minutes expressed as percent of injected dose per gram of organ.; assay type: ADME, organism-based, Pituitary gland; conditions: in vivo, 0.5 h; procedure, shortened: as §2
# Rattus norvegicus [29] = species on record: Rattus norvegicus; test: Tissue (spleen) distribution in Albino male CD rats after 5 minutes expressed as percent of injected dose per gram of organ.; assay type: ADME, organism-based; conditions: in vivo; procedure, shortened: as §2
# [30] = molecular target: Translocator protein (Rattus norvegicus) (UniProt P16257); test: Tissue (kidney) concentration of radioactivity at 30 min post-injection into Albino male CD rats after pretreatment with cold PK 11195.; assay type: functional, tissue-based; procedure, shortened: as §3
# Rattus norvegicus [31] = species on record: Rattus norvegicus; test: Tissue (cortex) distribution in Albino male CD rats after 15 minutes expressed as percent of injected dose per gram of organ.; assay type: ADME, organism-based; conditions: in vivo, 0.25 h; procedure, shortened: as §1
# Rattus norvegicus [32] = species on record: Rattus norvegicus; test: Tissue (kidney) distribution in Albino male CD rats after 15 minutes expressed as percent of injected dose per gram of organ.; assay type: ADME, organism-based; conditions: in vivo, 0.25 h; procedure, shortened: as §1
# Rattus norvegicus [33] = species on record: Rattus norvegicus; test: Tissue (adrenal gland) distribution in Albino male CD rats after 15 minutes expressed as percent of injected dose per gram of organ.; assay type: ADME, organism-based; conditions: in vivo, 0.25 h; procedure, shortened: as §1
# Rattus norvegicus [34] = species on record: Rattus norvegicus; test: Tissue (muscle) distribution in Albino male CD rats after 60 minutes expressed as percent of injected dose per gram of organ.; assay type: ADME, organism-based; conditions: in vivo, 1 h; procedure, shortened: as §2
# Rattus norvegicus [35] = species on record: Rattus norvegicus; test: Tissue (pituitary) concentration of radioactivity at 30 min post-injection into Albino male CD rats with vehicle.; assay type: ADME, organism-based, Pituitary gland; conditions: in vivo, 0.5 h; procedure, shortened: as §4
# Rattus norvegicus [36] = species on record: Rattus norvegicus; test: Tissue (cerebellum) distribution in Albino male CD rats after 15 minutes expressed as percent of injected dose per gram of organ.; assay type: ADME, organism-based; conditions: in vivo, 0.25 h; procedure, shortened: as §1
# Rattus norvegicus [37] = species on record: Rattus norvegicus; test: Tissue (lung) distribution in Albino male CD rats after 15 minutes expressed as percent of injected dose per gram of organ.; assay type: ADME, organism-based; conditions: in vivo, 0.25 h; procedure, shortened: as §2
# Rattus norvegicus [38] = species on record: Rattus norvegicus; test: Tissue (cortex) concentration of radioactivity at 30 min post-injection into Albino male CD rats with vehicle.; assay type: ADME, organism-based; conditions: in vivo, 0.5 h; procedure, shortened: as §3
# Rattus norvegicus [39] = species on record: Rattus norvegicus; test: Tissue (spleen) distribution in Albino male CD rats after 60 minutes expressed as percent of injected dose per gram of organ.; assay type: ADME, organism-based; conditions: in vivo, 1 h
# Rattus norvegicus [40] = species on record: Rattus norvegicus; test: Tissue (cortex) distribution in Albino male CD rats after 30 minutes expressed as percent of injected dose per gram of organ.; assay type: ADME, organism-based; conditions: in vivo, 0.5 h; procedure, shortened: as §1
# Sequence of Translocator protein (Rattus norvegicus) (P16257 whole entry, looked up): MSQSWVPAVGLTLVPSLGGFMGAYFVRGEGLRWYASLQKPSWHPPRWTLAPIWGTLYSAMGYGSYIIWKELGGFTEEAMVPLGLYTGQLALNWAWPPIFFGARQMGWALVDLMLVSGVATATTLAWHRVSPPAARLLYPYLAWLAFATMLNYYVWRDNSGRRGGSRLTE
smiles,measurement,setting,value
CCC(C)N(C)C(=O)c1nc2ccccc2c(-c2ccccc2)c1C (stereo not given),I.D./g,Rattus norvegicus [1],0.25%
same,I.D./g,Rattus norvegicus [2],0.03%
same,I.D./g,Rattus norvegicus [3],0.27%
same,I.D./g,[4],< 0.06%
same,I.D./g,Rattus norvegicus [5],0.03%
same,I.D./g,Rattus norvegicus [6],0.4%
same,I.D./g,Rattus norvegicus [7],3.09%
same,I.D./g,Rattus norvegicus [8],0.13%
same,I.D./g,Rattus norvegicus [9],0.77%
same,I.D./g,Rattus norvegicus [10],0.86%
same,I.D./g,[11],< 0.56%
same,I.D./g,Rattus norvegicus [12],0.25%
same,I.D./g,Rattus norvegicus [13],0.64%
same,I.D./g,Rattus norvegicus [14],1.27%
same,I.D./g,Rattus norvegicus [15],1.6%
same,I.D./g,Rattus norvegicus [16],0.12%
same,I.D./g,Rattus norvegicus [17],1.26%
same,I.D./g,Rattus norvegicus [18],1.33%
same,I.D./g,Rattus norvegicus [19],0.59%
same,I.D./g,Rattus norvegicus [20],0.08%
same,I.D./g,Rattus norvegicus [21],0.73%
same,I.D./g,Rattus norvegicus [22],1.06%
same,I.D./g,Rattus norvegicus [23],0.12%
same,I.D./g,Rattus norvegicus [24],2.54%
same,I.D./g,Rattus norvegicus [25],0.16%
same,I.D./g,Rattus norvegicus [26],0.05%
same,I.D./g,Rattus norvegicus [27],0.56%
same,I.D./g,Rattus norvegicus [28],0.24%
same,I.D./g,Rattus norvegicus [29],0.5%
same,I.D./g,[30],< 0.16%
same,I.D./g,Rattus norvegicus [31],0.07%
same,I.D./g,Rattus norvegicus [32],0.6%
same,I.D./g,Rattus norvegicus [33],1.38%
same,I.D./g,Rattus norvegicus [34],0.12%
same,I.D./g,Rattus norvegicus [35],0.25%
same,I.D./g,Rattus norvegicus [36],0.08%
same,I.D./g,Rattus norvegicus [37],2.01%
same,I.D./g,Rattus norvegicus [38],0.05%
same,I.D./g,Rattus norvegicus [39],1.25%
same,I.D./g,Rattus norvegicus [40],0.07%
